Experimental data published in ChEMBL document CHEMBL1139935, “Discovery of novel indazole-linked triazoles as antifungal agents” (2007).
Converted amounts (≈) assume the structure as drawn.

How the values were obtained:
[1] = system: Candida albicans; test: Antifungal activity against Candida albicans ATCC 36082 by broth microdilution assay; type: functional
[2] = system: Nakaseomyces glabratus; test: Antifungal activity against Candida glabrata ATCC 34138 by broth microdilution assay; type: functional
[3] = system: Pichia kudriavzevii; test: Antifungal activity against Candida krusei ATCC 6528 by broth microdilution assay; type: functional
[4] = system: Clavispora lusitaniae; test: Antifungal activity against Candida lusitaniae ATCC 42720 by broth microdilution assay; type: functional
[5] = system: Candida tropicalis; test: Antifungal activity against Candida tropicalis ATCC 750 by broth microdilution assay; type: functional
[6] = system: Candida parapsilosis; test: Antifungal activity against Candida parapsilosis ATCC 21019 by broth microdilution assay; type: functional; conditions: Lodderomyces parapsilosis
[7] = system: Aspergillus fumigatus; test: Antifungal activity against Aspergillus fumigatus ATCC 16424 by broth microdilution assay; type: functional
[8] = system: Aspergillus flavus; test: Antifungal activity against Aspergillus flavus ATCC MYA-1004 by broth microdilution assay; type: functional
[9] = system: Aspergillus terreus; test: Antifungal activity against Aspergillus terreus ATCC 28301 by broth microdilution assay; type: functional
[10] = system: Aspergillus niger; test: Antifungal activity against Aspergillus niger ATCC 9042 by broth microdilution assay; type: functional
[11] = system: HepG2; test: Cytotoxicity against human HepG2 cells at 50 uM by neutral red uptake assay; type: functional
[12] = system: Cryptococcus neoformans; test: Antifungal activity against Cryptococcus neoformans ATCC 24065 by broth microdilution assay
[13] = system: HepG2; test: Cytotoxicity against human HepG2 cells by neutral red uptake assay; type: functional
Method in brief: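 Human hepatoma HepG2 cells; neutral red uptake read-out following a previously described protocol; the value is the CC50 (concentration giving half-maximal cytotoxicity); ketoconazole served as reference agent.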

[14] = system: Candida albicans; test: Antifungal activity against systemic Candida albicans ATCC 36082 infection model in ICR mouse assessed as survival at 20 mg/kg, po; type: functional
Method in brief: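 C. albicans ATCC 36082 given systemically, about 5 × 10⁵ cells per animal. Oral dosing at 20 mg/kg once daily started 2 h post-infection and continued for 7 consecutive days. Read-out was mean survival days, compared against an untreated infected control group.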

| SMILES | MIC80 [1] [µg/mL] | MIC80 [2] [µg/mL] | MIC80 [3] [µg/mL] | MIC80 [4] [µg/mL] | MIC80 [5] [µg/mL] | MIC80 [6] [µg/mL] | MIC80 [7] [µg/mL] | MIC80 [8] [µg/mL] | MIC80 [9] [µg/mL] | MIC80 [10] [µg/mL] | inhibition at 50 µM [11] [%] | MIC80 [12] [µg/mL] | CC50 [13] [µM] | Survival [14] [days] |
| --- | --- | --- | --- | --- | --- | --- | --- | --- | --- | --- | --- | --- | --- | --- |
| Cc1nn([C@H](C)[C@](O)(Cn2cncn2)c2ccc(F)cc2F)c2cccc(F)c12 | ≤ 0.015 | 8 (≈ 19.9 µM) | 1 (≈ 2.49 µM) | 0.125 (≈ 0.311 µM) | 1 (≈ 2.49 µM) | 0.25 (≈ 0.623 µM) | 16 (≈ 39.9 µM) | > 16 | > 16 | > 16 | 8.1 | 0.125 (≈ 0.311 µM) | – | – |
| C[C@@H](n1cc2cc(Br)ccc2n1)[C@](O)(Cn1cncn1)c1ccc(F)cc1F | ≤ 0.015 | 2 (≈ 4.46 µM) | 0.125 (≈ 0.279 µM) | ≤ 0.015 | ≤ 0.015 | ≤ 0.015 | 0.25 (≈ 0.558 µM) | 0.5 (≈ 1.12 µM) | 0.5 (≈ 1.12 µM) | 1 (≈ 2.23 µM) | – | ≤ 0.015 | 141 | 13.5 |
| Cc1nn([C@H](C)[C@](O)(Cn2cncn2)c2ccc(F)cc2F)c2ccc(C(F)(F)F)cc12 | ≤ 0.015 | 8 (≈ 17.7 µM) | 4 (≈ 8.86 µM) | 0.25 (≈ 0.554 µM) | > 8 | 1 (≈ 2.22 µM) | > 16 | > 16 | > 16 | > 16 | 2.9 | 1 (≈ 2.22 µM) | – | – |
| C[C@@H](n1ncc2ccccc21)[C@](O)(Cn1cncn1)c1ccc(F)cc1F | ≤ 0.015 | 2 (≈ 5.41 µM) | 0.5 (≈ 1.35 µM) | 0.063 (≈ 0.171 µM) | 0.125 (≈ 0.338 µM) | 0.063 (≈ 0.171 µM) | 2 (≈ 5.41 µM) | 1 (≈ 2.71 µM) | 2 (≈ 5.41 µM) | 4 (≈ 10.8 µM) | – | 0.063 (≈ 0.171 µM) | 599 | 7.2 |
| C[C@@H](n1ncc2cc([N+](=O)[O-])ccc21)[C@](O)(Cn1cncn1)c1ccc(F)cc1F | ≤ 0.015 | 4 (≈ 9.65 µM) | 0.25 (≈ 0.603 µM) | ≤ 0.015 | 0.031 (≈ 0.0748 µM) | 0.031 (≈ 0.0748 µM) | 1 (≈ 2.41 µM) | 1 (≈ 2.41 µM) | 2 (≈ 4.83 µM) | 2 (≈ 4.83 µM) | – | 0.063 (≈ 0.152 µM) | – | 12.4 |
| OC(Cn1cncn1)(Cn1cncn1)c1ccc(F)cc1F [FLUCONAZOLE] | 2 (≈ 6.53 µM) | > 8 | > 8 | 8 (≈ 26.1 µM) | > 8 | > 8 | > 128 | > 128 | > 128 | > 128 | – | 8 (≈ 26.1 µM) | – | – |
| CC(=O)N1CCN(c2ccc(OCC3COC(Cn4ccnc4)(c4ccc(Cl)cc4Cl)O3)cc2)CC1 (configuration not stated) [KETOCONAZOLE] | – | 4 (≈ 7.53 µM) | – | – | – | – | – | – | – | – | – | – | 51 | – |
| C[C@@H](c1nc(-c2ccc(C#N)cc2)cs1)[C@](O)(Cn1cncn1)c1ccc(F)cc1F [RAVUCONAZOLE] | ≤ 0.015 | 2 (≈ 4.57 µM) | 0.125 (≈ 0.286 µM) | ≤ 0.015 | ≤ 0.015 | ≤ 0.015 | 0.125 (≈ 0.286 µM) | 0.5 (≈ 1.14 µM) | 0.5 (≈ 1.14 µM) | 1 (≈ 2.29 µM) | – | ≤ 0.015 | – | – |
| C[C@@H](c1ncncc1F)[C@](O)(Cn1cncn1)c1ccc(F)cc1F [VORICONAZOLE] | ≤ 0.015 | 4 (≈ 11.5 µM) | 1 (≈ 2.86 µM) | 0.063 (≈ 0.18 µM) | 0.25 (≈ 0.716 µM) | 0.25 (≈ 0.716 µM) | 0.25 (≈ 0.716 µM) | 0.5 (≈ 1.43 µM) | 1 (≈ 2.86 µM) | 1 (≈ 2.86 µM) | – | 0.125 (≈ 0.358 µM) | – | – |
